Screening results deposited in PubChem by several laboratories.
Most compounds without a hit are left out; they make up all but 4.5% or so of the library.
p97 ATPase inh: human p97 ATPase inhibition; recombinant p97 ATPase, Kinase-Glo ATP luminescence, 3 h; inhibition, % at 8 µM; hit rate 0.42% among 220,000; AID 1481; in the data active means inhibition above about 15%;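 further: 0% = DMSO vehicle and 100% = wells lacking enzyme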
Target sequence (P55072 whole entry, looked up): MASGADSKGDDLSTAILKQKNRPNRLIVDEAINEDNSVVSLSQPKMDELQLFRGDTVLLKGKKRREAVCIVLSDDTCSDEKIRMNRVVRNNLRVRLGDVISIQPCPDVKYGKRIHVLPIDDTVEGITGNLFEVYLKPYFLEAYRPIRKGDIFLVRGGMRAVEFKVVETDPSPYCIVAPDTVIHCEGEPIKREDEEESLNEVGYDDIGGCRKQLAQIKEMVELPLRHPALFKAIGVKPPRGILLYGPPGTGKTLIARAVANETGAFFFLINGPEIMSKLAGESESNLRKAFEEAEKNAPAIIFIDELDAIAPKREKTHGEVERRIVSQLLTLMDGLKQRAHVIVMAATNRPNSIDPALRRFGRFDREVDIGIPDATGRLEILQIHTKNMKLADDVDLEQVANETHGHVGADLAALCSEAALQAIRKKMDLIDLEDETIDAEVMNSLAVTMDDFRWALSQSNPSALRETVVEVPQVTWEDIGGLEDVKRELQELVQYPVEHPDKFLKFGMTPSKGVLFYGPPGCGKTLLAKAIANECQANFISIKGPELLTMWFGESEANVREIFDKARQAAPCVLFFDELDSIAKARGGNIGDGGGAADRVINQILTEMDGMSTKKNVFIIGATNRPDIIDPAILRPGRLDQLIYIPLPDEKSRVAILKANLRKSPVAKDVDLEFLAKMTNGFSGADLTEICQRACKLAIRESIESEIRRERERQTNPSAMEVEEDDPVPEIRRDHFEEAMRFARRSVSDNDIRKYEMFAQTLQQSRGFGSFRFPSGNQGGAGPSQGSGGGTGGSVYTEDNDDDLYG
PfM18AAP inh: blocks P. falciparum M18 aspartyl aminopeptidase; recombinant PfM18AAP, H-Glu-NHMec fluorogenic cleavage; inhibition, % at 7.35 µM; hit rate 1.2% among 290,000;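 active means inhibition above the campaign mean inhibition over all tested compounds plus 3 SD, cut at about 28% in these data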;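 further: 0% = plate median of test compound wells and 100% = 2 mM ZnCl2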
UPR XBP1 act: adaptive UPR (XBP1) activation | CHO-XBP1 luciferase reporter, IRE1-XBP1 UPR activation, luminescence; percent of tunicamycin response, DMSO as zero | activation, % at 20 µM | hit rate 0.33% among 330,000;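 active means versus positive control, 20 µM dose yields 30% or more activation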;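 further: 100% = tunicamycin at 10 µg/mL and 0% = DMSO only wells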
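Material – CHO cell line with stable XBP1 luciferase reporter · Buffer or medium – F12 plus 10% FBS · Compound – single point, 20 µM final compound, 1% DMSO · Schedule – 16-18 h cell attachment at 37 °C, then 6 h compound exposure · Signal – Steady-Glo luminescence read · Benchmarks – high control tunicamycin 10 µg/mL final, low control DMSO vehicle only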
CHOP UPR activ: apoptotic UPR (CHOP) activation; AID 449763; activation, % at 10 µM; hit rate 0.34% among 330,000; CHO-CHOP luciferase reporter, luminescence; percent of tunicamycin response over DMSO baseline;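 active means at 10 µM dose, activation of 40% or more, normalized to positive control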;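 further: 100% = tunicamycin at 10 µg/mL and 0% = DMSO alone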
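measured by = luciferase luminescence | assay system = CHO-CHOP cells, stable luciferase reporter of PERK-eIF2a-CHOP signalling | amount = 500 reporter cells seeded per well | timing = 6 h compound exposure at 37 °C after overnight seeding | controls = positive tunicamycin 10 µg/mL, negative DMSO alone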
CHOP inh: CHOP inhibition in unfolded protein response. CHO-K1 CHOP-promoter luciferase, tunicamycin-induced, 15-18 h. AID 2732. inhibition, % at 10 µM. hit rate 3.8% among 220,000;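 active means compounds that reduced the stress-induced luciferase reporter signal by more than about 70% of percent inhibition, limit read from the data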;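 further: 0% = tunicamycin plus vehicle and 100% = wells without tunicamycin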
HCV NS3 hel inh: HCV NS3 helicase inhibition; inhibition, % at 10.9 µM; hit rate 0.56% among 290,000; NS3 helicase DNA unwinding, Cy5 molecular beacon fluorescence; AID 1800;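 active means inhibition above the mean of all tested compounds plus 3 SD, set per campaign, cut at about 35% in these data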;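 further: 0% = DMSO wells and 100% = thioflavine S control wells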
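Material: hepatitis C virus NS3 helicase domain fragment enzyme; measured by: Cy5 fluorescence, 0 and 60 min reads; control set: DMSO and thioflavine S; incubation: 60 min unwinding reaction at 25 °C after ATP addition; read-out basis: % inhibition from 60/0 min fluorescence ratio, DMSO 0%, thioflavine S 100%; repeats: singlicate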
NS3 helicase cf: confirmation of Hepatitis C virus NS3 helicase inhibitors | NS3 helicase DNA unwinding, Cy5 molecular beacon fluorescence | hit rate 31% among 1,600 | shares compounds with HCV NS3 hel inh | inhibition, % at 10.9 µM;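 active means inhibition above the mean of all tested compounds plus 3 SD, cutoff set per campaign, cut at about 36% in these data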
FID counter trip: displaces DNA intercalator in HCV helicase counter-screen. DNA fluorescent intercalator displacement, fluorescence. inhibition, % at 7.9 µM. AID 1945. shares compounds with HCV NS3 hel inh. hit rate 4% among 1,600; in the data active means inhibition above about 37%;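 further: 0% = vehicle and 100% = reference compound; higher means more displacement of ethidium bromide from the DNA hairpin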
FID counter DR: displaces fluorescent intercalator from DNA, HCV helicase counter-screen; IC50, µM; 120 tested, under 10 active; shares compounds with HCV NS3 hel inh; AID 2172; fluorescent intercalator displacement from DNA, fluorescence; call rule not given here
* = called active by the depositor; x = no result given.

SMILES	p97 ATPase inh	PfM18AAP inh	UPR XBP1 act	CHOP UPR activ	CHOP inh	HCV NS3 hel inh	NS3 helicase cf	FID counter trip	others
CC(C)(C)c1ccccc1NC(=S)NC1CCCCC1	-3.2	-19.9	-0.4	0.4	4.2	4.7	x	x
COc1ccc(C2=NN(C(=O)CCC(=O)O)C(c3ccc(Br)cc3)C2)cc1 (configuration not stated)	x	1.2	-4.5	-0.1	x	37.9*	5.8	-23.2
Cc1cc2c(cc1S(=O)(=O)N1CC(C)CC(C)C1)OCC(=O)N2 (configuration not stated)	x	-7.5	0.4	-2.1	x	-2.9	x	x
COc1ccccc1C(=O)C1CCCN(C(=O)c2cccnc2SC)C1 (configuration not stated)	2.3	0.1	-0.9	0.7	63.7	-6.4	x	x
CC1(C)Oc2ccc3ccc(=O)oc3c2/C(=C/NNC(N)=S)C1=O	x	13.4	-1.8	-1.7	x	50.6*	-16.7	-8.4
O=C1CSC(=S)N1/N=C/C=C/c1ccccc1	-4.8	53.6*	0.7	2.3	0.8	38.6*	7.5	10.1
O=C(NCCc1cccs1)C12CN(Cc3ccccc3)CC1C(c1cccc([N+](=O)[O-])c1)=NO2 (configuration not stated)	1.3	-7.7	-1.4	0.1	24.7	56.0*	2.0	-21.2
NS(=O)(=O)c1ccc(CCNC(=O)c2cc3ccccc3s2)cc1	x	-1.9	0.0	0.3	x	50.8*	-3.5	-6.0
COc1ccccc1-n1c(SCC(=O)NC(C)(C)C)nc(O)cc1=O	-5.9	1.1	-1.9	-0.3	43.8	36.3*	-17.9	3.4
COc1ccc(/C(O)=C2/C(=O)C(=O)N(c3ccccn3)C2c2cccc(Cl)c2)cc1 (configuration not stated)	x	7.3	3.8	2.4	x	44.5*	44.0*	-30.4
COc1cc2nc(SCc3ccc(Cl)cc3Cl)n(Cc3cccs3)c(=N)c2cc1OC	-3.0	0.9	-1.1	-2.0	36.4	-23.1	x	x
CCc1ccc(/C=C2\Oc3c(ccc(O)c3CN3CCN(CCO)CC3)C2=O)cc1	3.6	5.0	0.5	0.3	3.4	50.5*	-13.5	31.6
O=C1CCCN1C(=O)CSc1ncnc2sccc12	x	x	-0.9	5.4	x	x	x	x
Cc1c(NC(=O)C(C)Sc2nc(N)cc(=O)[nH]2)c(=O)n(-c2ccccc2)n1C (configuration not stated)	x	x	-0.2	-0.1	x	x	x	x
CCc1nc2sc3c(c2c(=O)n1N)CCC3	5.7	1.8	-2.6	-2.2	10.2	-1.8	x	x
O=C1/C(=C/c2ccccn2)COc2ccccc21	4.2	0.2	4.0	1.3	-48.4	-2.2	x	x
CCCCCCCCCCCCN1C/C(=C\C(=O)OCC)c2cc(C(F)(F)F)ccc2S1(=O)=O	x	5.2	3.3	0.0	x	25.2	x	x
CCC(C)[C@H](NC(=O)C1(c2ccccc2)CCN(C(=O)OC(C)(C)C)CC1)C(=O)N[C@@H](C(=O)O)c1ccccc1 (some centres not stated)	x	2.0	-3.8	-0.5	x	46.8*	25.0	-18.3
O=C1OC(c2ccco2)=N/C1=C\c1ccc(-c2cccc(C(F)(F)F)c2)o1	2.4	6.0	-1.2	0.1	-5.5	36.8*	47.2*	-4.5	FID counter DR=>79.4
O=C(NC(=S)NC1CCSC1=O)c1ccc([N+](=O)[O-])cc1 (configuration not stated)	x	-0.5	-0.5	3.2	x	42.9*	-17.3	12.8
CC(=O)N(C)c1ccc(N=Cc2c(O)ccc3ccccc23)cc1	x	-2.6	-7.0	-0.8	x	36.3*	2.3	7.0
CCOC(=O)/C=C(C)\C=C\c1c[nH]c2ccccc12	-4.9	2.2	2.9	3.5	41.1	45.4*	2.4	10.0
CC(c1ccccc1)n1c(Cn2ncc3ccccc3c2=O)n[nH]c1=S (configuration not stated)	-0.9	7.2	-1.8	2.5	7.5	6.6	x	x
CC(OC(=O)c1ccc(Cl)c(S(=O)(=O)N2CCCC2)c1)C(=O)NC1CCCCC1C (configuration not stated)	x	5.1	-7.6	-0.8	x	37.3*	-13.7	-16.1
COc1ccc(/C(O)=C2/C(=O)C(=O)N(c3ccccn3)C2c2ccc(C(C)C)cc2)cc1 (configuration not stated)	x	3.9	1.3	0.7	x	38.9*	84.9*	-12.9	FID counter DR=>79.4
CCOc1ccc(N2C(=O)CC(N3CCN(c4ccc([N+](=O)[O-])cc4)CC3)C2=O)cc1 (configuration not stated)	x	3.9	-0.9	-0.4	x	46.9*	-10.6	-4.0
